Screens: PubChem, Broad Institute
An excerpt weighted towards active compounds, which were near 2.9% of everything screened.
SIRT5 block = SIRT5 desuccinylase inhibitors, primary screen, biochemical, fluorescence imaging, single point, set 5; 1.1% of 330,000 active; NAD-dependent protein deacylase sirtuin-5, mitochondrial (Homo sapiens), Q9NXA8; inhibition, % at 15 µM; Purified SirT5, succinyl-peptide AMC, trypsin-coupled fluorescence; in the data active means inhibition above about 15%; inconclusive means no clear call, values can overlap the other calls
Target sequence (Q9NXA8 whole entry, looked up): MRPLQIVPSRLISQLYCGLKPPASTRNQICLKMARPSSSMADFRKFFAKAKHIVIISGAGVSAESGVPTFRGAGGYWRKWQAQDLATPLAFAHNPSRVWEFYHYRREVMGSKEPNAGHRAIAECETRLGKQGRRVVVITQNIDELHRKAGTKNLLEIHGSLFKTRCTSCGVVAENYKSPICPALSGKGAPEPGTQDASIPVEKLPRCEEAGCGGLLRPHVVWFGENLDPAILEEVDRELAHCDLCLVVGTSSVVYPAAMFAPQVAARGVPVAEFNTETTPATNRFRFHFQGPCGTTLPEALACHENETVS
Statin myotox sup = suppressors of statin myotoxicity in C2C12 myotubes, primary screen, cell-based, single point, plate reader; C2C12 myotubes + simvastatin, ATP luminescence, 48 h; scaled: DMSO 0, geranylgeraniol control 100; rescue of ATP level, % at 7.49 µM; 0.78% of 330,000 active; AID 602340, 2012;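 active means mean ATP rescue above about 67%, or every replicate alone reaching that limit, limit read from the data, passing the limit was not always enough; inconclusive means no clear call, values can overlap the other calls; inactive means mean under the limit and some replicate under it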;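 further: myotubes were challenged with 10 µM simvastatin during compound exposure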
PGC1a acetyl inh = inhibitors of PGC1a acetylation signal, primary screen, cell-based, U2OS, AlphaScreen, inhibitor mode | AlphaScreen anti-acetyl-lysine; with virally co-expressed GCN5 acetyltransferase | inhibition, % at 15.6 µM | 0.17% of 350,000 active | AID 651687, 2012;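 active means every replicate shows inhibition of at least 40%; inconclusive means mean inhibition at least 40% but some replicate below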
S100A4 inh HTS = inhibitors of S100A4-myosin IIA peptide binding, primary screen, biochemical, fluorescence polarization, TAMRA-MyoIIA peptide | 0.14% of 360,000 active | inhibition, % at 10.7 µM | Protein S100-A4 (Homo sapiens), P26447;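 active means mean inhibition of at least 70% across replicates, with every replicate also reaching that level; inconclusive means mean inhibition reaches 70% but some replicates fall short; inactive means mean inhibition below 70%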
Target sequence (P26447 whole entry, looked up): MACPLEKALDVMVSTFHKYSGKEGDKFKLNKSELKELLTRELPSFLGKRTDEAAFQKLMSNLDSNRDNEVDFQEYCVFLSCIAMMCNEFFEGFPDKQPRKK
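incubation = readout 5 min after mixing, signal stable up to 60 min | system = S100A4 monomer protein | buffer or medium = HEPES pH 7.2 with CaCl2, KCl, NaCl, DTT, Triton | benchmarks = neutral control DMSO, positive control TFP | also added = fluorescent myosin IIA peptide, 5 nM | compound dosing = one concentration per compound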
DENV2 CPE = inhibitors of DENV2 cytopathic effect, primary screen, cell-based, plate reader, single concentration; CPE inhibition, % at 9.99 µM; DENV2-infected cells, cytopathic effect rescue; 1.7% of 350,000 active; in the data active means CPE inhibition above about 20%, passing the limit was not always enough; inconclusive means no clear call, values can overlap the other calls; tested in BHK-21 cells
Large screens that a line does not name were inactive; ! = a repeat was not active.

CCCCCCc1ccc(OCC(=O)OC)cc1OCC(=O)OC	SIRT5 block 23 (no result: Statin myotox sup, PGC1a acetyl inh)
CCCC(=O)Nc1ccc2c(c1)C(=O)N(C)C[C@@H](OC)[C@H](C)CN(C(=O)c1cccnc1)[C@@H](C)CO2	none
CC1(C)CC(=O)C2=C(C1)NC(=O)NC2c1ccc(Cl)cc1 (stereo unspecified)	DENV2 CPE 22.6 (no result: PGC1a acetyl inh)
CC(C)CCCCCCCCc1cccc(O)c1C(=O)O	SIRT5 block 20 (no result: Statin myotox sup, PGC1a acetyl inh)
CN1c2ccc(Cl)cc2C(=O)NC1c1ccc([N+](=O)[O-])s1 (stereo unspecified)	DENV2 CPE 45
CN(C)CCCNC(=O)C[C@@H]1CC[C@H]2[C@@H](COC[C@H](O)CN2S(=O)(=O)c2ccccc2)O1	DENV2 CPE 59.9
Cc1cccc(C(=O)N2CCC(=O)N(C(COCc3ccc(Cl)cc3)Cc3ccccc3)CC2)c1 (stereo unspecified)	none (no result: PGC1a acetyl inh)
Cc1cccc(CN(C)C[C@@H]2Oc3ncc(-c4cc5ccccc5o4)cc3C(=O)N([C@H](C)CO)C[C@@H]2C)c1	none
Cc1ccc(S(=O)(=O)Nc2ccc3c(c2)CC(=O)N([C@@H](C)CO)C[C@H](C)[C@H](CN(C)Cc2ccc(Oc4ccccc4)cc2)O3)cc1	DENV2 CPE 69
O=C(C[C@H]1CC[C@H]2[C@@H](COC[C@@H](O)CN2Cc2cccc(C(F)(F)F)c2)O1)NCCc1ccccc1	DENV2 CPE 26
CCC(=O)N(Cc1ccco1)c1nc(-c2ccc(OC)cc2)cs1	none (no result: SIRT5 block, PGC1a acetyl inh, S100A4 inh HTS, DENV2 CPE)
Cc1n[nH]c(C)c1S(=O)(=O)N1CCN(c2ccccn2)CC1	Statin myotox sup 77.6 (no result: SIRT5 block, S100A4 inh HTS, DENV2 CPE)
O=C(Nc1cc(F)ccc1F)N1CC(=O)N2[C@H](C1)[C@H](c1ccc(C#CC3CCCCC3)cc1)[C@@H]2CO	SIRT5 block 18 (no result: Statin myotox sup)
O=C(c1ccc2c(c1)OCO2)N1CC(=O)N2[C@H](CO)[C@H](c3ccc(C#CC4CCCC4)cc3)[C@H]2C1	none (no result: Statin myotox sup)
CN(C)C(=O)c1cc2c(c(-c3cccc(-c4ccc(F)cc4)c3)n1)[C@@H](CCO)N([S@](=O)C(C)(C)C)C2	none
Cc1ccc(-n2nc3c(c2NC(=O)c2ccco2)CS(=O)C3)c(C)c1 (stereo unspecified)	DENV2 CPE 55.3 (no result: Statin myotox sup, PGC1a acetyl inh)
C/C=C/c1cnc2c(c1)C(=O)N([C@@H](C)CO)C[C@H](C)[C@H](CN(C)C(=O)NCCC)O2	none
OCCC1CN(Cc2ccc3c(c2)CCO3)CCN1Cc1ccc(F)cc1 (stereo unspecified)	S100A4 inh HTS 74 (no result: Statin myotox sup, PGC1a acetyl inh)
O=C(Nc1ccc(C(F)(F)F)cc1)N1C[C@@H]2N[C@H](C1)C2c1ccc(/C=C/c2ccccc2)cc1 (stereo partly specified)	PGC1a acetyl inh 73! (no result: Statin myotox sup)
CC(C)n1c(=S)[nH]c2ccccc2c1=O	none (no result: SIRT5 block, S100A4 inh HTS, DENV2 CPE)
CCCNC(=O)[C@@H]1[C@@H](CO)[C@@H]2Cn3c(cccc3=O)[C@H]1N2CCC(F)(F)F	S100A4 inh HTS 123 (no result: PGC1a acetyl inh)
C[C@@H]1CN([C@@H](C)CO)C(=O)Cc2cc(NC(=O)c3ccncc3)ccc2O[C@H]1CN(C)C	none
Cc1ccc(S(=O)(=O)N2CCN(C(=O)C3Cc4ccccc4CN3C(=O)c3ccco3)CC2)cc1 (stereo unspecified)	Statin myotox sup 98 (no result: SIRT5 block, S100A4 inh HTS, DENV2 CPE)
C[C@@H](O)C#Cc1ccc2c(c1)O[C@H](CN(C)Cc1ccccc1)[C@@H](C)CN([C@@H](C)CO)S2(=O)=O	none
O=C(C[C@H]1CC[C@@H]2[C@H](COC[C@@H](O)CN2CC2CCCCC2)O1)NCc1ccc(Cl)cc1	none
COCC(=O)Nc1ccc2c(c1)C(=O)N(C)C[C@H](OC)[C@H](C)CN(Cc1ccccn1)[C@H](C)CO2	none
Cc1cccnc1NC(=O)c1ccc(S(=O)(=O)N2CCC(C)CC2)cc1	none
Cc1ccc(S(=O)(=O)N2C[C@@H](O)COC[C@H]3O[C@@H](CC(=O)NCCN4CCCCC4)CC[C@@H]32)cc1	DENV2 CPE 67.2
COC(=O)c1c(CC[C@@H](CO)NC(=O)N[C@H](Cc2ccccc2)Cn2cc(-c3ccccc3N)nn2)oc(C(C)=O)c1C(=O)OC	none (no result: Statin myotox sup)
C[C@@H]1CN([C@@H](C)CO)C(=O)c2cc(NC(=O)Cc3cn(C)c4ccccc34)ccc2O[C@@H]1CN(C)S(=O)(=O)c1cn(C)cn1	none
CC(C)NC(=O)N1[C@@H](CO)[C@@H]2c3ccccc3N(C)C[C@@H]21	none
COc1ccc(/C=C2\SC(=S)N(CCCC(=O)Nc3cccc(C(=O)O)c3)C2=O)cc1OC	DENV2 CPE inconclusive (no result: PGC1a acetyl inh)
COc1cc(/C=N/NC(=O)c2nc(-c3ccccc3)n(-c3ccccc3)n2)ccc1O	none (no result: SIRT5 block, S100A4 inh HTS, DENV2 CPE)
CCOC(=O)C1(C)CCCN(C(=O)c2cccc(C#N)c2)C1 (stereo unspecified)	SIRT5 block 15 (no result: PGC1a acetyl inh)
Cc1cccc(S(=O)(=O)N[C@H]2CC[C@H](CCNC(=O)Nc3cc(F)ccc3F)O[C@H]2CO)c1	none
CC(C)(C)OC(=O)[C@H](NC(=O)OCc1ccccc1)c1ccccc1	none (no result: SIRT5 block)
C/C=C/c1ccc([C@H]2[C@@H](CO)N(CC3CCCCC3)[C@@H]2CNC(C)C)cc1	SIRT5 block 19.5 (no result: Statin myotox sup, PGC1a acetyl inh)
C[C@@H]1CCCCO[C@@H](CN(C)C(=O)NC2CCCCC2)[C@H](C)CN([C@@H](C)CO)C(=O)c2cc(NS(C)(=O)=O)ccc2O1	none (no result: SIRT5 block, S100A4 inh HTS)
C[C@H](CO)N1C[C@H](C)[C@@H](CN(C)Cc2ccc3c(c2)OCO3)OCCCC[C@H](C)Oc2ccc(NC(=O)CCC(F)(F)F)cc2C1=O	none (no result: Statin myotox sup)
C=CCNC(=S)N1CCC(C(=O)c2ccc(F)cc2)CC1	DENV2 CPE 53
Cc1ccc(Cn2c(C)c3cnn(CC(=O)NC4CCCC4)c(=O)c3c2C)cc1	none
Cc1cn(CC(=O)NCc2ccccc2)c(=O)[nH]c1=O	SIRT5 block 19.6
COc1ccc(CN(CCC(c2ccccc2)C2CCOC(C)(C)C2)C(C)=O)cc1 (stereo unspecified)	DENV2 CPE 102 (no result: Statin myotox sup)
COCC#Cc1ccc(CC[C@H]2O[C@H]3CC[C@@H](CO)O[C@H]3C[C@@H]2n2cc(C3(O)CCCC3)nn2)cc1	none (no result: Statin myotox sup)
